Our source for the IC50 values is ChEMBL document CHEMBL1157237, “Methanolysis products of disorazole A1” (J Nat Prod, 2006).

As usually defined, the IC50 is the concentration that inhibits the measured activity by half. Read a low IC50 as higher potency.

Holding throughout (format): functional, cell-based
For test [1], the system named is CCRF-CEM. The test can be described thus: Antiproliferative activity against human multidrug-resistant P-glycoprotein expressing CCRF-CEM/PTX cells after 72 hrs by celltitre assay. The procedure, abridged: (§1)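 Cultured in RPMI 1640 with 5% FBS at 37 °C and 5% CO2. Seeded in duplicate at about 5000 cells/well and incubated 24 h before 10-fold serial compound dilutions were added for 72 h. Viability measured by CellTiter-Glo luminescence. IC50 = concentration inhibiting growth by 50%.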

A further test has as its system MCF7. The test can be described thus: Antiproliferative activity against human MCF7 cells after 72 hrs by celltitre assay. To be noted: MCF7, 72 h. The procedure, abridged:
(§2)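 Cells grown in RPMI 1640 with 10% FBS at 37 °C under 5% CO2, seeded in duplicate at about 5000 cells/well and left 24 h. Compounds then added as 10-fold serial dilutions for 72 h. Viability read by CellTiter-Glo luminescence. IC50 taken as the concentration giving 50% inhibition of cell growth.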

The subject of test [2] is CCRF-CEM. The test can be described thus: Antiproliferative activity against human CCRF-CEM cells after 72 hrs by celltitre assay. The procedure, abridged: as §1
The test system of another test is A549. The test can be described thus: Antiproliferative activity against human A549 cells after 72 hrs by celltitre assay. To be noted: A549, 72 h. The procedure, abridged:
as §2

Test [3] can be described thus: Antiproliferative activity against human multidrug-resistant P-glycoprotein expressing NCI/ADR cells after 72 hrs by celltitre assay. The note with it: NCI/ADR-RES. An outline of the steps:
as §2

`C/C=C/[C@H](O)C(C)(C)[C@@H]1C\C=C/C=C\C=C\[C@H](OC)Cc2nc(co2)C(=O)O[C@H](C(C)(C)[C@@H](O)/C=C/C)C/C=C\[C@@H](O)C(OC)/C=C/C=C\c2nc(co2)C(=O)O1` (stereo not given in full): the IC50 is 0.24 nM in the test on CCRF-CEM [1]; 0.24 nM with MCF7; 0.11 nM with CCRF-CEM [2]; 0.25 nM in the test with A549; 2.8 nM in test [3].
`C/C=C/[C@H](O)C(C)(C)[C@@H]1C\C=C/C=C\C=C\[C@H](OC)Cc2nc(co2)C(=O)O[C@H](C(C)(C)[C@@H](O)/C=C/C)C/C=C\[C@@H](O)/C=C/C(OC)/C=C\c2nc(co2)C(=O)O1` (stereo not given in full): the IC50 in the test with CCRF-CEM [1] is 1.3 nM; in the test with MCF7, 0.62 nM; with CCRF-CEM [2], 0.33 nM; with A549, 0.73 nM; in test [3] it was 28 nM.
On the same counts, the results for `C/C=C/[C@H](O)C(C)(C)[C@@H]1C\C=C/C=C\C=C\[C@H](OC)Cc2nc(co2)C(=O)O[C@H](C(C)(C)[C@@H](O)/C=C/C)C/C=C\[C@H]2O[C@H]2/C=C/C=C\c2nc(co2)C(=O)O1` [DISORAZOLE A1] are 0.066 nM, 0.25 nM, 0.07 nM, 0.31 nM and 0.52 nM.
